Consider twelve molecules from ChEMBL document CHEMBL4602668, “Oxygenated Cyclohexene Derivatives and Other Constituents from the Roots of Monanthotaxis trichocarpa” (J Nat Prod, 2020).

The term EC50 denotes the concentration giving half of the maximal effect. A low value points to a more potent agent. The term MIC denotes the lowest concentration that inhibits growth of the organism. Higher therefore signals weaker potency.

In brackets after ≈: the same amount, converted by molar mass. Activity calls are given as the source filed them. No cut-off for these calls is given here.

One assay concerns MCF7. In words: Cytotoxicity against human MCF7 cells after 24 hrs by PrestoBlue cell viability reagent based assay. The assay is classed as functional. The conditions noted are these: MCF7, 24 h. The essentials:
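MCF-7 cells were kept in exponential growth in DMEM with 10% fetal calf serum, reseeded in 96-well plates, and settled 24 h. Compounds were added from DMSO stock (final solvent 0.3% v/v) in 2-fold dilutions for 24 h. Viability was read as resorufin fluorescence (ex 544/em 590 nm) and expressed as % of solvent-only control. EC50 came from three independent replicate experiments.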
`COc1cc(O)c(Cc2ccccc2O)c(O)c1C(=O)CCc1ccccc1` [UVARETIN] registered an EC50 of 10.2 µM.

The next assay has as its system Bacillus subtilis. In words: Antibacterial activity against Bacillus subtilis incubated for 18 hrs by AlamarBlue assay. It counts as functional.
Conditions: not given
For orientation: Resazurin is reduced to fluorescent resorufin, in cell work by metabolically active cells.
Molecule `COc1cc(O)c(Cc2ccccc2O)c(O)c1C(=O)CCc1ccccc1` [UVARETIN] gave an MIC of 18 µM (≈ 6.81 µg/mL).

A further assay relates to Escherichia coli. The assay can be described thus: Antibacterial activity against Escherichia coli at 5 mM incubated for 18 hrs by AlamarBlue assay. It counts as functional, organism-based.
Conditions: not given
As for `O=C(OCc1ccccc1)c1ccccc1`, the result was inactive.

In the case of `CO[C@@H]1[C@H](OC(=O)c2ccccc2)C=C[C@@H](O)[C@@]1(O)COC(=O)c1ccccc1`, the outcome was inactive.

Regarding `COc1c(Cc2ccccc2O)c(O)c(Cc2ccccc2O)c(O)c1C(=O)CCc1ccccc1`, the result was inactive.

With `COc1cc(O)cc(O)c1C(=O)CCc1ccccc1`, the result was inactive.

As for `CC[C@H](/C=C/[C@@H](C)[C@H]1CC[C@H]2[C@@H]3CC=C4C[C@@H](O)CC[C@]4(C)[C@H]3CC[C@]12C)C(C)C`, the outcome was inactive.

Regarding `COc1ccccc1COC(=O)c1ccccc1`, the outcome was inactive.

For `CO[C@H]1C=C[C@@H](OC(=O)c2ccccc2)[C@@H](OC)[C@]1(O)COC(=O)c1ccccc1`, the result was inactive.

Take `COc1cc(O)c(Cc2ccccc2O)c(O)c1C(=O)CCc1ccccc1` [UVARETIN]: the outcome was inactive.

For the molecule `CO[C@H]1[C@H](OC(=O)c2ccccc2)C=C[C@H](Cl)[C@]1(O)COC(=O)c1ccccc1`, the outcome was inactive.

On to `CC[C@H](CC[C@@H](C)[C@H]1CC[C@H]2[C@@H]3CC=C4C[C@@H](O)CC[C@]4(C)[C@H]3CC[C@]12C)C(C)C`, for which the outcome was inactive.

On to `COc1ccc(C(=O)C(C)c2ccc(O)cc2)c(O)c1` (centres undefined), for which the result was inactive.

In the case of `CC(=O)O[C@@H]1C=C[C@@H](OC(=O)c2ccccc2)[C@H](O)[C@]1(O)COC(=O)c1ccccc1`, the outcome was inactive.
